Experimental data: ChEMBL document CHEMBL4340551, “Design, synthesis and preliminary bioactivity studies of indomethacin derivatives as Bcl-2/Mcl-1 dual inhibitors” (Bioorg Med Chem, 2019); call rule not given here

Columns and labels:
[1] = system: Jurkat; assay: Induction of apoptosis in human Jurkat cells assessed as necrotic cells level at 20 uM incubated for 48 hrs by annexin-V/FITC and propidium iodide staining based flow cytometry (reference value: 6.29%); type: functional
[2] = system: PC-3; assay: Antiproliferative activity against human PC3 cells assessed as reduction in cell growth incubated for 48 hrs by MTT assay; type: functional, cell-based; details: PC-3, 48 h
Method in brief: (§1)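 PC-3, Jurkat and K562 cells grown in RPMI 1640 with 10% FBS at 37°C, 5% CO2. Cells seeded at 2000-4000 per well and left 8 h before compound addition at a range of concentrations. Exposure 48 h, then 0.5% MTT solution for 4 h. Formazan dissolved in DMSO and absorbance read at 570 nm. IC50 derived from concentrations and inhibitory ratios.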

[3] = molecular target: T1, Apoptosis regulator Bcl-2 (Homo sapiens, UniProt P10415); assay: Potency index, ratio of Ki for UMI77 to Ki for test compound for inhibition of 5-FAM-tagged Bid-BH3 peptide binding to Bcl2 (unknown origin) by fluorescence polarization assay
[4] = system: Jurkat; assay: Induction of apoptosis in human Jurkat cells assessed as viable cells level at 20 uM incubated for 48 hrs by annexin-V/FITC and propidium iodide staining based flow cytometry (reference value: 86.5%); type: functional
[5] = system: Jurkat; assay: Antiproliferative activity against human Jurkat cells assessed as reduction in cell growth incubated for 48 hrs by MTT assay; type: functional, cell-based; method in brief: as §1
[6] = system: Jurkat; assay: Induction of apoptosis in human Jurkat cells assessed as early apoptotic cells level at 40 uM incubated for 48 hrs by annexin-V/FITC and propidium iodide staining based flow cytometry (reference value: 7.02%); type: functional
[7] = system: Jurkat; assay: Induction of apoptosis in human Jurkat cells assessed as early apoptotic cells level at 20 uM incubated for 48 hrs by annexin-V/FITC and propidium iodide staining based flow cytometry (reference value: 7.02%); type: functional
[8] = molecular target: Induced myeloid leukemia cell differentiation protein Mcl-1 (Homo sapiens, UniProt Q07820); assay: Inhibition of 5-FAM-tagged Bid-BH3 peptide binding to Mcl1 (unknown origin) by fluorescence polarization assay
Method in brief: (§2)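 Competitive fluorescence polarization in which compounds displace labelled Bid-BH3 peptide from the Bcl-2 family protein, read as a fall in mP. IC50 taken from mP versus concentration. Ki calculated from IC50, Kd, and the peptide and protein concentrations.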

[9] = system: K562; assay: Antiproliferative activity against human K562 cells assessed as reduction in cell growth incubated for 48 hrs by MTT assay; type: functional, cell-based; details: K562, 48 h; method in brief: as §1
[10] = molecular target: Bcl-2-like protein 1 (Homo sapiens, UniProt Q07817); assay: Inhibition of 5-FAM-tagged Bid-BH3 peptide binding to Bcl-XL (unknown origin) by fluorescence polarization assay; method in brief: as §2
[11] = molecular target: T1, Apoptosis regulator Bcl-2; assay: Potency index, ratio of Ki for WL276 to Ki for test compound for inhibition of 5-FAM-tagged Bid-BH3 peptide binding to Bcl2 (unknown origin) by fluorescence polarization assay
[12] = system: Jurkat; assay: Induction of apoptosis in human Jurkat cells assessed as late apoptotic cells level at 20 uM incubated for 48 hrs by annexin-V/FITC and propidium iodide staining based flow cytometry (reference value: 6.29%); type: functional
[13] = system: Jurkat; assay: Potency index, ratio of IC50 for WL276 to IC50 for test compound for antiproliferative activity against human Jurkat cells assessed as reduction in cell growth incubated for 48 hrs by MTT assay; type: functional
[14] = system: Jurkat; assay: Induction of apoptosis in human Jurkat cells assessed as necrotic cells level at 40 uM incubated for 48 hrs by annexin-V/FITC and propidium iodide staining based flow cytometry (reference value: 6.29%); type: functional
[15] = system: Jurkat; assay: Induction of apoptosis in human Jurkat cells assessed as late apoptotic cells level at 40 uM incubated for 48 hrs by annexin-V/FITC and propidium iodide staining based flow cytometry (reference value: 6.29%); type: functional
[16] = molecular target: T1, Apoptosis regulator Bcl-2; assay: Inhibition of 5-FAM-tagged Bid-BH3 peptide binding to Bcl2 (unknown origin) by fluorescence polarization assay; details: read-out: Ki
[17] = system: Jurkat; assay: Induction of apoptosis in human Jurkat cells assessed as viable cells level at 40 uM incubated for 48 hrs by annexin-V/FITC and propidium iodide staining based flow cytometry (reference value: 86.5%); type: functional
[18] = system: Jurkat; assay: Induction of apoptosis in human Jurkat cells incubated for 48 hrs by annexin-V/FITC and propidium iodide staining based flow cytometry; type: functional, cell-based

T1 sequence (P10415 whole entry): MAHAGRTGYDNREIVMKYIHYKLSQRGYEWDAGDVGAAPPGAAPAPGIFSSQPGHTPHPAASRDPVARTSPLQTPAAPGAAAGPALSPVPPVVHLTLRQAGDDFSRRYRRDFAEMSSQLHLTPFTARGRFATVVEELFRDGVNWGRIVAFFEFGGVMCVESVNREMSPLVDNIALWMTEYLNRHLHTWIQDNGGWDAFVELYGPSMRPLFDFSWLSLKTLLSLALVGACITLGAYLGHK
Chain of Bcl-2-like protein 1 (Q07817 whole entry): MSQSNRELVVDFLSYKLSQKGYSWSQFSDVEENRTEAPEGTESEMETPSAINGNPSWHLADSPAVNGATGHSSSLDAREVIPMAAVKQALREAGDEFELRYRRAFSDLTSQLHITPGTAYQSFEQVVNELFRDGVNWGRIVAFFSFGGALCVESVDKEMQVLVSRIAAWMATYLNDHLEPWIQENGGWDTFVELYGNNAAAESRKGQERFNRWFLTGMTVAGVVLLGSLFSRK
Chain of Induced myeloid leukemia cell differentiation protein Mcl-1 (Q07820 whole entry): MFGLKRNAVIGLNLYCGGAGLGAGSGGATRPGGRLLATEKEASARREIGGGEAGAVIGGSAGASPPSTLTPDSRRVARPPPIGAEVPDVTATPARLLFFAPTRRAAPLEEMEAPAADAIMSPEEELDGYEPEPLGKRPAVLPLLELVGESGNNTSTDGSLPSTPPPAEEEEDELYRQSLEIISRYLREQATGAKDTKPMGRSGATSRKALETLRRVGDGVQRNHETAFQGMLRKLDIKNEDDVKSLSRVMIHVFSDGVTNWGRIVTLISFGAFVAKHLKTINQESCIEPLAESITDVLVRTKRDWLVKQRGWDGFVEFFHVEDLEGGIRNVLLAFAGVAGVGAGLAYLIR

Q: How did the Activity [1] turn out when `COc1ccc2c(c1)c(CC(=O)N[C@@H](Cc1ccc(OCc3ccc(Br)cc3)cc1)C(=O)NS(=O)(=O)c1ccc(Cl)c([N+](=O)[O-])c1)c(C)n2C(=O)c1ccc(Cl)cc1` was run?
A: 0.51%

Q: And the IC50 [2]?
A: 25.8 µM

Q: What about the Ratio Ki [3] of the same molecule?
A: 5 to 6

Q: What about the Activity [4] of the same molecule?
A: 56.3%

Q: And the IC50 [5]?
A: 24.7 µM

Q: And the Activity [6]?
A: 27.5%

Q: What about the Activity [7] of the same molecule?
A: 21.8%

Q: What about the Ki [8] of the same molecule?
A: 0.44 µM

Q: And the IC50 [9]?
A: 35.9 µM

Q: And the Ki [10]?
A: Not Active

Q: What about the Ratio Ki [11] of the same molecule?
A: 2 to 3

Q: What about the Activity [12] of the same molecule?
A: 21.3%

Q: What about the “Ratio IC50” value [13] of the same molecule?
A: 2

Q: What about the Activity [14] of the same molecule?
A: 0.81%

Q: What about the Activity [15] of the same molecule?
A: 29.3%

Q: What about the Ki [16] of the same molecule?
A: 0.44 µM

Q: And the Activity [17]?
A: 42.3%

Q: And the Activity [18]?
A: Dose-dependent effect
